Assay [1] has as its system PC-3. The assay can be described thus: Induction of morphological changes in human PC-3 cells assessed as loss of adhesion at 0.24 uM measured after 24 hrs by phase contrast microscopy. The assay is classed as functional, cell-based. In a few lines: (§1)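 PC3 cells were seeded at 1×10^5 per well in 6-well plates and treated after 24 h, with or without 1 mM N-acetyl-L-cysteine. The same observation field was imaged by phase contrast microscopy at 1, 2, 3, 4 and 24 h. DMSO vehicle served as control.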

Assay [2] relates to PC-3. The assay can be described thus: Cytotoxicity against human PC-3 cells assessed as reduction in cell viability at 0.24 uM measured after 24 hrs in presence of antioxidant N-acetyl-L-cysteine by SRB assay. The assay is classed as functional, cell-based. The procedure, abridged:
(§2)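 SRB assay: PC3 seeded 1×10^4 per well, after 24 h exposed 24 h at 37 °C, 5% CO2 with or without 1 mM N-acetyl-L-cysteine; vehicle 0.1% DMSO. Fixed with 15% TCA at 4 °C for 1 h, dried, stained 0.4% sulforhodamine B, dye solubilized in 10 mM Tris, absorbance 540 nm; ANOVA/Tukey.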

For assay [3], the system named is PC-3. The assay can be described thus: Cell cycle arrest in human PC-3 cells assessed as down regulation of CCND1 gene expression at 0.24 uM measured after 3 hrs by qPCR analysis. The assay is classed as functional, cell-based. The procedure, abridged: (§3)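 Seeded 1×10^5 cells per well in 6-well plates; PC3 treated 3 h. Total RNA extracted, qPCR; each target normalized to reference gene (β-actin) by efficiency-corrected ΔΔCt (Pfaffl) against a control calibrator sample, efficiencies from amplification profiles. Mean ± SEM of four independent experiments.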
(In general: In qPCR the cycle at which signal appears reflects the starting amount.)

Assay [4] concerns PC-3. The assay can be described thus: Cell cycle arrest in human PC-3 cells assessed as increase in cell accumulation at sub-G1 phase at 0.24 uM measured after 3 hrs in presence of antioxidant N-acetyl-L-cysteine by propidium iodide staining based flow cytometry. The assay is classed as functional. The procedure, abridged: (§4)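 PC3 cells seeded 1×10^5 per well in 6-well plates, exposed 3 h, with or without 1 mM N-acetyl-L-cysteine pretreatment; vehicle 0.1% DMSO. Harvested with trypsin-EDTA, fixed in 75% ethanol in PBS at 4 °C for 30 min, stained 1 h with RNase (1.5 mg mL^-1) and propidium iodide (90 μg mL^-1); DNA content by flow cytometry. Phase fractions compared with control by ANOVA/Tukey.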
Background: Flow cytometry measures light scatter and fluorescence of single cells or particles in a stream.

Assay [5] deals with PC-3. Briefly: Induction of apoptosis in human PC-3 cells assessed as effect on BCL2 gene expression at 0.24 uM measured after 3 hrs by qPCR analysis. The assay is classed as functional, cell-based. In a few lines:
as §3

For assay [6], the system named is PC-3. The assay can be described thus: Induction of apoptosis in human PC-3 cells assessed as necrotic cells at 0.24 uM measured after 6 hrs by Alexa Fluor 488-annexin V/propidium iodide staining based flow cytometry (reference value: 1.28%). The assay is classed as functional.
The subject of assay [7] is PC-3. The assay can be described thus: Cell cycle arrest in human PC-3 cells assessed as down regulation of c-Myc gene expression at 0.24 uM measured after 3 hrs by qPCR analysis. The assay is classed as functional, cell-based. In a few lines:
as §3

Assay [8] concerns PC-3. Briefly: Induction of apoptosis in human PC-3 cells assessed as viable cells at 0.24 uM measured after 6 hrs by Alexa Fluor 488-annexin V/propidium iodide staining based flow cytometry (reference value: 89.37%). The assay is classed as functional. Particulars: read-out: Activity.
In assay [9] the test system is PC-3. The assay can be described thus: Cell cycle arrest in human PC-3 cells assessed as reduction in cell accumulation at G0/G1 phase at 0.24 uM measured after 3 hrs by propidium iodide staining based flow cytometry. The assay is classed as functional. In a few lines:
as §4

The subject of assay [10] is PC-3. Briefly: Cell cycle arrest in human PC-3 cells assessed as reduction in cell accumulation at G0/G1 phase in presence of antioxidant N-acetyl-L-cysteine at 0.05 uM measured after 3 hrs by propidium iodide staining based flow cytometry. The assay is classed as functional. The procedure, abridged: as §4
The subject of assay [11] is PC-3. Briefly: Induction of ROS generation in human PC-3 cells at 0.05 uM measured after 30 mins by CellROX reagent based flow cytometry. The assay is classed as functional, cell-based. In a few lines: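 PC3 seeded 1×10^5 per well in 6-well plates, after 24 h treated together with CellROX green (5 μM final) for 30 min at 37 °C; 0.1% DMSO negative control, 1 mM H2O2 positive control. Cells collected and CellROX-positive fraction measured by flow cytometry.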

Assay [12] deals with PC-3. Briefly: Cell cycle arrest in human PC-3 cells assessed as down regulation of cyclin D1 expression at 0.05 uM measured after 3 hrs by Western blot analysis. The assay is classed as functional, cell-based. The procedure, abridged: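 Western blot: PC3 seeded 1×10^7 per 100 mm dish, treated 3 h or 6 h, lysed in RIPA with protease/phosphatase inhibitors; 50 μg protein on 12% SDS-PAGE, PVDF transfer, 5% milk block, anti-cyclin D1 (1:1000) overnight at 4 °C, HRP anti-rabbit secondary, β-actin loading control, ECL detection and band densitometry; two independent experiments.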
In general terms: Immunoblotting shows a protein as a band on a membrane.

Assay [13] concerns PC-3. The assay can be described thus: Cell cycle arrest in human PC-3 cells assessed as increase in cell accumulation at sub-G1 phase at 0.05 uM measured after 3 hrs in presence of antioxidant N-acetyl-L-cysteine by propidium iodide staining based flow cytometry. The assay is classed as functional. The procedure, abridged: as §4
The subject of assay [14] is PC-3. Briefly: Cytotoxicity against human PC-3 cells assessed as reduction in cell viability at 0.05 uM measured after 24 hrs by SRB assay. The assay is classed as functional, cell-based. The procedure, abridged: as §2
Assay [15] has as its system PC-3. Briefly: Induction of morphological changes in human PC-3 cells assessed as loss of adhesion at 0.05 uM measured after 24 hrs by phase contrast microscopy. The assay is classed as functional, cell-based. In a few lines: as §1
Assay [16] has as its system PC-3. The assay can be described thus: Cell cycle arrest in human PC-3 cells assessed as reduction in cell accumulation at G0/G1 phase at 0.05 uM measured after 3 hrs by propidium iodide staining based flow cytometry. The assay is classed as functional. The procedure, abridged: as §4
Assay [17] relates to PC-3. The assay can be described thus: Cell cycle arrest in human PC-3 cells assessed as down regulation of CCND1 gene expression at 0.05 uM measured after 3 hrs by qPCR analysis. The assay is classed as functional, cell-based. In a few lines:
as §3

Assay [18] concerns PC-3. Briefly: Induction of ROS generation in human PC-3 cells at 0.05 uM measured after 30 mins by CellROX reagent based confocal microscopy. The assay is classed as functional, cell-based. In a few lines: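 Confocal ROS imaging of PC3: cells loaded with 2.5 μM CellROX green plus 0.5 μM MitoTracker Red for 30 min at 37 °C, washed three times in PBS, imaged immediately; DMSO vehicle and H2O2 controls.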

Assay [19] has as its system PC-3. Briefly: Cytotoxicity against human PC-3 cells assessed as cell growth inhibition at 0.05 uM measured after 48 hrs in presence of 0.5 to 50 uM NO scavenger carboxy-PTIO by CCK-8 assay. The assay is classed as functional, cell-based. In a few lines: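 PC3 at 1×10^4 cells per well attached 24 h, pretreated 1 h with carboxy-PTIO (0, 0.50, 3.13, 6.25, 12.50, 25, 50 μM), then compound added for 48 h; washed three times with PBS, growth read by CCK-8 as percent inhibition versus control cells; two experiments in triplicate.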

Assay [20] deals with PC-3. The assay can be described thus: Induction of morphological changes in human PC-3 cells assessed as reduction in cell density at 0.05 uM measured after 24 hrs by phase contrast microscopy. The assay is classed as functional, cell-based. The procedure, abridged: as §1
Assay [21] deals with PC-3. Briefly: Induction of apoptosis in human PC-3 cells assessed as viable cells at 0.05 uM measured after 6 hrs by Alexa Fluor 488-annexin V/propidium iodide staining based flow cytometry (reference value: 89.37%). The assay is classed as functional. Conditions: read-out: Activity.
Assay [22] concerns PC-3. The assay can be described thus: Induction of morphological changes in human PC-3 cells assessed as cell rounding at 0.05 uM measured after 24 hrs by phase contrast microscopy. The assay is classed as functional, cell-based. In a few lines: as §1
The subject of assay [23] is PC-3. The assay can be described thus: Cell cycle arrest in human PC-3 cells assessed as increase in cell accumulation at G2/M phase in presence of antioxidant N-acetyl-L-cysteine at 0.05 uM measured after 3 hrs by propidium iodide staining based flow cytometry. The assay is classed as functional. In a few lines: as §4

The source made the active and inactive calls. The calls are words filed in the database; no cut-off is given here.

Consider `COc1cc(/C=C/C(=O)N2CCC=CC2=O)cc(OC)c1OCCCOc1no[n+]([O-])c1S(=O)(=O)c1ccccc1`, for which the figures for the Activity result in [1], in assay [6] and in [9] were “Active; Partial Loss Of Adhesion Observed”, 0.81% and “Active; Significant Reduction Observed”, respectively. In addition, the result in assay [2], in assay [4] and in assay [5] was inactive. In addition, the outcome in [3] and in assay [7] was Active. Also, the viability at 0.24 µM in [8] was 48.6%.

Turning to `COc1cc(/C=C/C(=O)N2CCC=CC2=O)cc(OC)c1OCCCCCCCCCCCCOc1no[n+]([O-])c1S(=O)(=O)c1ccccc1`, the outcome in assay [10], in assay [11], in assay [12], in assay [14], in assay [17] and in assay [18] was Active. The outcome in [20], in [22] and in [23] was Active. The result in [13] was inactive. In addition, the Activity entry was “Active; Partial Loss Of Adhesion Observed” in [15] and “Active; Significant Reduction Observed” in assay [16]. Also, in [19], the “growth inhibition (GI)” value is “inactive”. Further, the viability at 0.05 µM in assay [21] stood at 12.6%.

The values above are taken from ChEMBL document CHEMBL6134784, “Furoxan-piplartine hybrids as effective NO donors and ROS inducers in PC3 cancer cells: design, synthesis, and biological evaluation” (RSC Med Chem, 2024).
